# From PubChem BioAssay
# Hits are enriched below; roughly 6.7% of the tested compounds scored in any of these assays.
# CHOP inhibitor: inhibitors of CHOP induction in ER stress response; inhibition, % at 10 µM; CHO-K1 CHOP-promoter luciferase, tunicamycin-induced, 15-18 h; actives 3.8% (n = 220,000); AID 2732;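 active = compounds that reduced the stress-induced luciferase reporter signal by more than about 70% of percent inhibition, limit read from the data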;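 also: 0% = tunicamycin plus vehicle and 100% = wells without tunicamycin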
# PREPL inh: inhibitors of human prolyl oligopeptidase-like enzyme PREPL; Q4J6C6; actives 0.68% (n = 320,000); inhibition, % at 5.96 µM; recombinant PREPL, fluorescence polarization activity-based probe; in the data active = inhibition above about 43%;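 also: 0% = enzyme with DMSO and 100% = wells lacking enzyme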
# Target sequence (Q4J6C6 whole entry, looked up): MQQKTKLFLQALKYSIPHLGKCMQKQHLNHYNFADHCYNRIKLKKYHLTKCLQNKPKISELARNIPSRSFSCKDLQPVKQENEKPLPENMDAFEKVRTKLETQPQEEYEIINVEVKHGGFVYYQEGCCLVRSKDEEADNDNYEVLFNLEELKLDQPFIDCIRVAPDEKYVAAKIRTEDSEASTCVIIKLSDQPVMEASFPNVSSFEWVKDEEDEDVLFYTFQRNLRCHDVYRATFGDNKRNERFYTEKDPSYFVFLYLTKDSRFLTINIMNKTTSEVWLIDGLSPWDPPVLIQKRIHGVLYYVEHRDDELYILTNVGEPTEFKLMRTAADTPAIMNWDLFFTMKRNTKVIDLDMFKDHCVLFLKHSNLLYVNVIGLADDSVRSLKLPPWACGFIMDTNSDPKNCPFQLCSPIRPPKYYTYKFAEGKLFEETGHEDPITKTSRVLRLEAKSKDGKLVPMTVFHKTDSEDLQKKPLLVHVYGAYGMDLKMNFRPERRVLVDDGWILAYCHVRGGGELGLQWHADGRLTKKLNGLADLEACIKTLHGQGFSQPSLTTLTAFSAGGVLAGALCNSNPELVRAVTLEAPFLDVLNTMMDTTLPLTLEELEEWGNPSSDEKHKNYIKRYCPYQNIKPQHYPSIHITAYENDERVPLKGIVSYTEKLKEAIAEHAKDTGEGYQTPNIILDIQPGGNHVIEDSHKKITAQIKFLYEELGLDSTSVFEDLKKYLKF
# GRIN3A LBD mod: modulates the human NR3A ligand-binding domain; NR3A LBD differential scanning fluorimetry, Tm shift; 0% = protein alone, 100% = glycine-bound protein; Tm shift relative to glycine control, % at 25 µM; actives 2.5% (n = 340,000);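 active = melting temperature shift of at least 10% of the positive control shift, at one fixed dose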
# CSC inhib: blocks cancer stem cells | cancer stem cell-like cells viability, luminescence | inhibition, % at 7.5 µM | actives 1.1% (n = 300,000) | AID 2717; in the data active = inhibition above about 75%; inconclusive = no clear call, values can overlap the other calls; tested in HMLE shEcad cells
# T cruzi inh: blocks replication of Trypanosoma cruzi; T. cruzi beta-gal in NIH3T3, luminescence, 90 h; inhibition, % (test concentration not listed); actives 1.4% (n = 300,000);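 active = mean inhibition across valid replicates above about 55%, limit read from the data; inconclusive = mean below that limit but half or more replicates reach it; inactive = mean below it, under half of replicates reach it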;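 also: signal also drops with host cell toxicity which is not excluded here; 0% = plate median of DMSO wells and 100% = zero luminescence signal; higher percent means less beta-gal luminescence so fewer parasites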
#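 System: NIH/3T3 fibroblasts plus reporter T. cruzi. Medium: DMEM plus 2% FBS. Probe or stimulus: 5000 reporter trypomastigotes per well. Compound: single 50 nL compound addition per well in DMSO. Incubation: co-culture of at least 90 h after 3 h attachment. Detection: GalScreen β-gal luminescence, detergent lysis, 60 min. Evaluation: parasite load inhibition, %.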
# Beta cell apopt: blocks beta cell apoptosis | INS-1E cytokine-induced death, ATP luminescence, 48 h; percent of positive-control rescue, neutral wells zero | protection from apoptosis, % (no concentration beside the values) | actives 0.8% (n = 300,000) | AID 435005;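 active = Every replicate reaches about 75%, or at least half do and their mean reaches it too, limit read from the data; inconclusive = At least half of replicates reach the limit but their mean does not; inactive = Under half of replicates reach the limit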;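 also: 0% = cytokine-treated negative control wells and 100% = positive control rescue; higher means more ATP so stronger rescue from cytokine killing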
# Starred values were filed as active, the others as inactive; u = inconclusive; x = no result shown.
SMILES,CHOP inhibitor,PREPL inh,GRIN3A LBD mod,CSC inhib,T cruzi inh,Beta cell apopt
CCOC(=O)c1sc(NC(=O)c2cccc(S(=O)(=O)N3CCc4ccccc43)c2)c(C#N)c1C,95.4*,-4.5,21.3*,44.1,3.1,73.0
CC1=CCC(/C=N\Nc2nnc3c(n2)[nH]c2ccccc23)CC1 (stereo unspecified),-21.6,2.1,x,-11.9,-4.8,3.2
Cc1ccc(Oc2ncnc(N)c2[N+](=O)[O-])cc1C,29.6,0.0,-1.7,-5.0,-3.0,-7.3
COc1ccc(/C=C2\CCCC3C2=NN(C(=O)c2ccco2)C3c2ccc(OC)c(OC)c2)cc1OC (stereo unspecified),0.6,1.2,-2.5,-0.3,9.6,0.7
O=C(COC(=O)CCSc1ccccc1)Nc1ccc(F)cc1Cl,60.9,-14.7,0.5,-3.8,-7.3,-1.7
COc1ccccc1-n1c(=O)oc2ccc(Cl)cc2c1=O,43.7,-5.2,0.3,x,x,104.3*
COc1ccc(C)cc1NC(=O)c1ccccc1NS(=O)(=O)c1ccc(Cl)s1,32.6,1.4,16.8*,u,3.7,36.2
Cc1cc(C)c2nc(N3CCCN(C(=O)c4cnccn4)CC3)c(C#N)cc2c1,21.3,19.2,-0.1,1.4,3.0,3.4
CC(=O)c1c(OC(=O)c2ccccc2Br)ccc2c(C)cc(=O)oc12,18.5,13.3,13.1*,8.1,-18.5,-8.2
O=[N+]([O-])c1cccc2ccc(/C=C/c3ccc(Cl)cc3)nc12,16.4,13.6,21.3*,65.9,18.4,4.1
C#CCn1c(S(=O)(=O)Cc2ccccc2Cl)nc(-c2ccccc2)c1-c1ccccc1,80.4*,1.3,-1.4,13.7,4.5,-4.5
Cc1nn2c(N)c(C#N)cnc2c1-c1ccccc1,17.9,5.7,0.9,-1.2,-6.1,-1.7
CCOC(=O)c1ccc(Nc2cc(C)nc(-c3ccccc3O)n2)cc1,-16.8,6.2,35.2*,43.1,51.9,9.9
[O-]C1=N[N+](=C(c2ccccc2)c2ccccc2)C1,x,x,-2.2,x,x,x
CSCCC(NC(=O)c1ccco1)c1nc2ccccc2[nH]1 (stereo unspecified),x,7.1,-0.4,-2.5,-14.2,-10.0
Cc1cc(OCC(=O)Nc2cc(-c3nn4c(C)nnc4s3)ccc2C)ccc1Cl,95.3*,12.8,-3.1,-22.8,x,2.9
O=C(CSc1nnc(Nc2ccccc2)s1)Nc1ccc(S(=O)(=O)N2CCOCC2)cc1,23.1,-5.5,17.9*,-6.8,-11.0,-8.9
Cc1cc(C(C)(C)C)cc(C)c1Cn1c2[n+](c3ccc(C(F)(F)F)cc31)CCCCC2,22.0,37.8,-2.8,19.1,58.8*,86.4*
Cc1nn(-c2ccccc2)c(C)c1/C=N/Nc1nc2ccccc2[nH]1,-10.0,29.4,-8.1,39.9,65.8*,36.3
C=CCOc1ccc(/C=C/C(=O)OCC(=O)NCc2ccco2)cc1,x,-5.7,2.0,-6.6,-2.7,-5.0
Cc1ccc(C)c(NC(=O)CC2Sc3ccccc3NC2=O)c1 (stereo unspecified),x,x,-1.0,x,x,x
CCN(CC)CCn1c(NC(=O)c2ccc(C(F)(F)F)cc2)nc2ccccc21,46.7,5.9,4.0,-11.6,62.0*,20.0
CCC(=O)Nc1ccc(N2CCN(C(=O)c3ccco3)CC2)c(Cl)c1,x,x,1.6,x,-0.5,x
Cn1cc(C(=O)N/N=C/c2ccc([N+](=O)[O-])cc2)c2ccccc21,67.8,-0.5,28.2*,6.2,20.8,7.0
O=C(Nc1cc(S(=O)(=O)N2CCOCC2)ccc1N1CCCC1)c1ccccc1C(F)(F)F,x,x,1.2,x,x,x
SMILES,CHOP inhibitor,PREPL inh,GRIN3A LBD mod,CSC inhib,T cruzi inh,Beta cell apopt
Cc1ccc(-c2cc(C(=O)Nc3ccc(S(=O)(=O)Nc4nc(C)cc(C)n4)cc3)c3ccccc3n2)cc1,44.4,-2.8,-0.9,18.8,20.4,-2.4
CCCCN1C[C@H](COC(=O)CCC)Oc2cccc(F)c2S1(=O)=O,x,x,3.1,x,x,x
COc1ccc(-c2noc(CCC(=O)NCc3cc(Br)ccc3OC)n2)cc1,45.4,-33.5,-5.5,-0.7,5.8,-10.2
O=C(c1cc(-c2ccc(O)cc2)on1)N1CCN(c2ccc(F)cc2)CC1,x,-12.5,5.0,111.4*,-6.2,1.2
CNC(=O)C1C(=S)NC(N)=C(C#N)C1c1ccccc1 (stereo unspecified),-24.4,-2.3,2.0,112.3*,-19.8,15.3
CCCOc1ccc(/C=C/C(=O)NCc2ccccc2)cc1,39.4,3.3,12.5*,23.8,23.3,4.5
O=C(N/N=C/c1ccsc1)c1c[nH]c2ccccc12,x,-0.8,31.1*,-18.1,8.1,1.5
CCCCN1C(=O)C(=O)N(CC(=O)Nc2sc(CC)cc2C(=O)OCC)C1=O,x,2.8,12.8*,0.9,1.5,-2.4
On1onc2c3cc(-c4ccccc4)nc3ccc21,x,6.2,37.1*,0.3,x,101.0*
Cc1ccc(SCCN2CCN(C)CC2)cc1,x,-7.3,-2.3,10.0,64.5*,-2.3
C=CCc1cc(C=O)cc(OCC)c1OCc1ccc(Cl)cc1,70.6*,10.0,1.2,21.2,22.3,5.1
COc1ccccc1C(CNC(=O)c1cccc(S(=O)(=O)NCc2ccccc2)c1)N(C)C (stereo unspecified),x,-0.7,1.5,-0.8,9.4,-0.3
CCOc1ccc(C(=O)NCC(=O)NCC(c2cccs2)N2CCOCC2)cc1 (stereo unspecified),x,1.3,0.5,-7.2,-4.7,-3.9
O=C(Nc1ccccn1)c1ccc(-c2ccccc2)cc1,x,-14.5,36.4*,7.0,7.1,-1.2
CCCCCc1ccc(-c2ccc(=O)[nH]n2)cc1,92.8*,-6.1,0.8,-2.4,-7.4,2.8
NC(=O)CC1(CC(=O)O)CCCCC1,25.3,3.5,12.7*,-10.5,-12.6,-1.3
O=C1C=C(NC2=CC3OC(c4ccccc4)OCC3OC2=O)CCC1 (stereo unspecified),95.3*,-2.6,7.9,23.3,-34.8,-1.9
CC1(C)SCC2C(=O)N3C(CSC3(C)C)C(=O)N21 (stereo unspecified),24.4,-13.3,-16.7,1.8,-10.5,-2.2
CC1(C)Cc2ccccc2C(/C(=N\Nc2cccc(Cl)c2)C(N)=O)=N1,86.6*,-4.3,-7.4,43.7,50.8,3.8
O=C(Nc1cccc(S(=O)(=O)N2CCCC2)c1)c1ccco1,x,10.6,1.0,-17.6,x,-4.8
CCOC(=O)N1C2c3ccccc3C(c3ccccc32)N1C(=O)OCC,x,x,0.2,x,x,x
Cc1ccc(NC(=O)c2nc[nH]c2C(=O)NCCCCCCNC(=O)c2[nH]cnc2C(=O)Nc2ccc(C)cc2)cc1,x,-2.4,19.7*,x,x,21.8
COc1ccc2c(c1)CN(C)S(=O)(=O)c1ccccc1-2,x,x,12.7*,x,x,x
COc1ccc(Br)cc1C(=O)Nc1ccc(NC(=O)c2ccco2)cc1,20.3,4.8,17.6*,-3.3,8.3,12.0
O=C(Cn1nnc(-c2ccccc2)n1)OCc1ccccc1,76.1*,-8.4,-0.8,-6.6,-6.7,x
